What all share (assay type): functional
Experiment [1] deals with Mycobacterium kansasii. The experiment is described as follows: Antimycobacterial activity against Mycobacterium kansasii CNCTC My 235/80 after 14 days by microdilution method. The note with it: CNCTC My 235/80, 336 h. The essentials:
(§1)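 Strains from the Czech National Collection of Type Cultures, tested by dilution micromethod in Šula semisynthetic medium. Incubated at 37 °C and read at 14 and 21 days. MIC is the lowest concentration inhibiting growth.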

For experiment [2], the system named is Mycobacterium kansasii. The experiment is described as follows: Antimycobacterial activity against Mycobacterium kansasii 6509/96 after 14 days by microdilution method. The note with it: 6509/96, 336 h. Put shortly: (§2)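 Clinical isolate that, unlike the standard strain, is not isoniazid-resistant. Tested by dilution micromethod in Šula semisynthetic medium, with compounds added in DMSO at final 1000 down to 0.25 µmol/L in twofold steps. Löwenstein-Jensen plate used as inoculum sterility and growth control. Incubated at 37 °C and read at 14 and 21 days. MIC is the lowest concentration inhibiting growth.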
Background: Broth dilution looks for growth in wells or tubes with falling amounts of substance.

Experiment [3] has as its system Mycobacterium avium. The experiment is described as follows: Antimycobacterial activity against Mycobacterium avium CNCTC My 330/88 after 21 days by microdilution method. Particulars: CNCTC My 330/88, 504 h. The essentials:
as §1

Experiment [4] concerns Mycobacterium tuberculosis. As to the kind of experiment: Antimycobacterial activity against Mycobacterium tuberculosis CNCTC My 331/88 after 14 days by microdilution method. The note with it: CNCTC My 331/88, 336 h. The essentials:
as §1

The subject of experiment [5] is Mycobacterium kansasii. As to the kind of experiment: Antimycobacterial activity against Mycobacterium kansasii 6509/96 after 21 days by microdilution method. Particulars: 6509/96, 504 h. The essentials:
as §2

The test system of experiment [6] is Mycobacterium tuberculosis. The experiment is described as follows: Antimycobacterial activity against Mycobacterium tuberculosis CNCTC My 331/88 after 21 days by microdilution method. Particulars: CNCTC My 331/88, 504 h. Put shortly:
as §1

In experiment [7] the test system is Mycobacterium kansasii. The experiment is described as follows: Antimycobacterial activity against Mycobacterium kansasii CNCTC My 235/80 after 21 days by microdilution method. Particulars: CNCTC My 235/80, 504 h. The essentials:
as §1

Experiment [8] concerns Mycobacterium avium. As to the kind of experiment: Antimycobacterial activity against Mycobacterium avium CNCTC My 330/88 after 14 days by microdilution method. Particulars: CNCTC My 330/88, 336 h. The essentials:
as §1

SMILES strings stand for the structures. Converted amounts (≈) assume the structure as drawn.

Turning to `CC(C)c1ccc(-n2c(=O)oc3cc(Cl)ccc3c2=O)cc1`, the MIC with Mycobacterium kansasii [1] is 8 µM (≈ 2.53 µg/mL); with Mycobacterium kansasii [2] it was 8 µM (≈ 2.53 µg/mL); in the experiment on Mycobacterium avium [3], 16 µM (≈ 5.05 µg/mL); in experiment [4] it was 4 µM (≈ 1.26 µg/mL); against Mycobacterium kansasii [5], 8 µM (≈ 2.53 µg/mL); in experiment [6] it was 4 µM (≈ 1.26 µg/mL). Further, the MIC was 16 µM (≈ 5.05 µg/mL) against Mycobacterium kansasii [7] and 8 µM (≈ 2.53 µg/mL) against Mycobacterium avium [8].

Regarding `CC(C)(C)c1ccc(-n2c(=O)oc3ccc(Cl)cc3c2=S)cc1`, the MIC was 8 µM (≈ 2.77 µg/mL) in the experiment on Mycobacterium kansasii [1]; 4 µM (≈ 1.38 µg/mL) against Mycobacterium kansasii [2]; 2 µM (≈ 0.692 µg/mL) against Mycobacterium avium [3]; 0.25 µM (≈ 0.0865 µg/mL) in experiment [4]; 8 µM (≈ 2.77 µg/mL) against Mycobacterium kansasii [5]; 0.5 µM (≈ 0.173 µg/mL) in experiment [6]. Also, the MIC against Mycobacterium kansasii [7] turned out to be 8 µM (≈ 2.77 µg/mL); against Mycobacterium avium [8] it was 1 µM (≈ 0.346 µg/mL).

With `CCCCc1ccc(-n2c(=O)oc3ccc(Cl)cc3c2=S)cc1`, the MIC was found to be 8 µM (≈ 2.77 µg/mL) against Mycobacterium kansasii [1]; 4 µM (≈ 1.38 µg/mL) in the experiment with Mycobacterium kansasii [2]; 16 µM (≈ 5.53 µg/mL) in the experiment on Mycobacterium avium [3]; 1 µM (≈ 0.346 µg/mL) in experiment [4]; 4 µM (≈ 1.38 µg/mL) in the experiment on Mycobacterium kansasii [5]; 2 µM (≈ 0.692 µg/mL) in experiment [6]. The MIC against Mycobacterium kansasii [7] was determined as 16 µM (≈ 5.53 µg/mL); in the experiment with Mycobacterium avium [8] it was 8 µM (≈ 2.77 µg/mL).

With `NNC(=O)c1ccncc1` [ISONIAZID], the MIC is more than 250 µM with Mycobacterium kansasii [1]; 8 µM (≈ 1.1 µg/mL) in the experiment on Mycobacterium kansasii [2]; more than 250 µM against Mycobacterium avium [3]; 0.5 µM (≈ 0.0686 µg/mL) in experiment [4]; 8 µM (≈ 1.1 µg/mL) with Mycobacterium kansasii [5]; 0.5 µM (≈ 0.0686 µg/mL) in experiment [6]. In addition, the MIC in the experiment on Mycobacterium kansasii [7] and with Mycobacterium avium [8] was more than 250 µM throughout.

Turning to `CC(C)c1ccc(-n2c(=O)oc3ccc(Cl)cc3c2=S)cc1`, the minimal inhibitory concentration (MIC) with Mycobacterium kansasii [1] was 8 µM (≈ 2.65 µg/mL); against Mycobacterium kansasii [2] it was 1 µM (≈ 0.332 µg/mL); against Mycobacterium avium [3], 125 µM (≈ 41.5 µg/mL); in experiment [4] it was 0.5 µM (≈ 0.166 µg/mL); in the experiment on Mycobacterium kansasii [5] it was 2 µM (≈ 0.664 µg/mL); in experiment [6], 1 µM (≈ 0.332 µg/mL). Besides, the MIC with Mycobacterium kansasii [7] amounted to 16 µM (≈ 5.31 µg/mL); against Mycobacterium avium [8], 32 µM (≈ 10.6 µg/mL).

Take `CC(C)(C)c1ccc(-n2c(=S)oc3cc(Cl)ccc3c2=S)cc1`: the MIC with Mycobacterium kansasii [1] is 2 µM (≈ 0.724 µg/mL); against Mycobacterium kansasii [2], 2 µM (≈ 0.724 µg/mL); against Mycobacterium avium [3], 4 µM (≈ 1.45 µg/mL); in experiment [4], 0.5 µM (≈ 0.181 µg/mL); in the experiment on Mycobacterium kansasii [5] it was 4 µM (≈ 1.45 µg/mL); in experiment [6], 0.5 µM (≈ 0.181 µg/mL). The minimal inhibitory concentration (MIC) was 4 µM (≈ 1.45 µg/mL) in the experiment on Mycobacterium kansasii [7] and 2 µM (≈ 0.724 µg/mL) against Mycobacterium avium [8].

Turning to `CCc1ccc(-n2c(=O)oc3cc(Cl)ccc3c2=S)cc1`, the MIC with Mycobacterium kansasii [1] came to 8 µM (≈ 2.54 µg/mL); in the experiment with Mycobacterium kansasii [2] it was 8 µM (≈ 2.54 µg/mL); against Mycobacterium avium [3] it was 8 µM (≈ 2.54 µg/mL); in experiment [4], 0.5 µM (≈ 0.159 µg/mL); with Mycobacterium kansasii [5] it was 8 µM (≈ 2.54 µg/mL); in experiment [6], 0.5 µM (≈ 0.159 µg/mL). In addition, the MIC in the experiment on Mycobacterium kansasii [7] and in the experiment with Mycobacterium avium [8] was 8 µM (≈ 2.54 µg/mL) throughout.

Consider `CCC(C)c1ccc(-n2c(=O)oc3ccc(Br)cc3c2=S)cc1` (centres undefined), for which the MIC in the experiment on Mycobacterium kansasii [1] was determined as 4 µM (≈ 1.56 µg/mL); in the experiment on Mycobacterium kansasii [2], 2 µM (≈ 0.781 µg/mL); with Mycobacterium avium [3] it was 32 µM (≈ 12.5 µg/mL); in experiment [4] it was 0.25 µM (≈ 0.0976 µg/mL); in the experiment on Mycobacterium kansasii [5], 4 µM (≈ 1.56 µg/mL); in experiment [6], 0.5 µM (≈ 0.195 µg/mL). The MIC in the experiment with Mycobacterium kansasii [7] came to 8 µM (≈ 3.12 µg/mL); in the experiment with Mycobacterium avium [8] it was 16 µM (≈ 6.24 µg/mL).

Consider `CCC(C)c1ccc(-n2c(=O)oc3ccc(F)cc3c2=O)cc1` (centres undefined), for which the MIC in the experiment on Mycobacterium kansasii [1] amounted to 8 µM (≈ 2.51 µg/mL); in the experiment with Mycobacterium kansasii [2], 4 µM (≈ 1.25 µg/mL); in the experiment on Mycobacterium avium [3], 8 µM (≈ 2.51 µg/mL); in experiment [4] it was 8 µM (≈ 2.51 µg/mL); in the experiment with Mycobacterium kansasii [5] it was 8 µM (≈ 2.51 µg/mL); in experiment [6], 8 µM (≈ 2.51 µg/mL). Further, the MIC against Mycobacterium kansasii [7] and against Mycobacterium avium [8] was 8 µM (≈ 2.51 µg/mL) each time.

For `CCc1ccc(-n2c(=O)oc3ccc(Cl)cc3c2=S)cc1`, the MIC against Mycobacterium kansasii [1] is 8 µM (≈ 2.54 µg/mL); in the experiment with Mycobacterium kansasii [2], 4 µM (≈ 1.27 µg/mL); with Mycobacterium avium [3] it was 16 µM (≈ 5.08 µg/mL); in experiment [4] it was 0.5 µM (≈ 0.159 µg/mL); against Mycobacterium kansasii [5] it was 4 µM (≈ 1.27 µg/mL); in experiment [6], 0.5 µM (≈ 0.159 µg/mL). Besides, the MIC in the experiment with Mycobacterium kansasii [7] came out at 8 µM (≈ 2.54 µg/mL); in the experiment on Mycobacterium avium [8], 16 µM (≈ 5.08 µg/mL).

As for `CC(C)c1ccc(-n2c(=S)oc3ccc(Br)cc3c2=S)cc1`, the MIC with Mycobacterium kansasii [1] is 32 µM (≈ 12.6 µg/mL); in the experiment on Mycobacterium kansasii [2], 4 µM (≈ 1.57 µg/mL); in the experiment with Mycobacterium avium [3], 16 µM (≈ 6.28 µg/mL); in experiment [4] it was 0.5 µM (≈ 0.196 µg/mL); in the experiment with Mycobacterium kansasii [5], 8 µM (≈ 3.14 µg/mL); in experiment [6], 1 µM (≈ 0.392 µg/mL). For the same compound, the MIC against Mycobacterium kansasii [7] was determined as 62.5 µM (≈ 24.5 µg/mL); in the experiment with Mycobacterium avium [8], 8 µM (≈ 3.14 µg/mL).

For `Cc1ccc2c(=S)n(-c3ccc(C(C)(C)C)cc3)c(=O)oc2c1`, the minimum inhibitory concentration (MIC) with Mycobacterium kansasii [1] came to 2 µM (≈ 0.651 µg/mL); against Mycobacterium kansasii [2], 1 µM (≈ 0.325 µg/mL); against Mycobacterium avium [3] it was 0.5 µM (≈ 0.163 µg/mL); in experiment [4], 0.25 µM (≈ 0.0814 µg/mL); against Mycobacterium kansasii [5] it was 1 µM (≈ 0.325 µg/mL); in experiment [6], 0.5 µM (≈ 0.163 µg/mL). The values for the MIC with Mycobacterium kansasii [7] and in the experiment with Mycobacterium avium [8] were 2 µM (≈ 0.651 µg/mL) and 0.25 µM (≈ 0.0814 µg/mL), respectively.

`CCc1ccc(-n2c(=O)oc3cc(Cl)ccc3c2=O)cc1`: the MIC stood at 16 µM (≈ 4.83 µg/mL) in the experiment on Mycobacterium kansasii [1]; 16 µM (≈ 4.83 µg/mL) against Mycobacterium kansasii [2]; 16 µM (≈ 4.83 µg/mL) in the experiment with Mycobacterium avium [3]; 8 µM (≈ 2.41 µg/mL) in experiment [4]; 16 µM (≈ 4.83 µg/mL) against Mycobacterium kansasii [5]; 8 µM (≈ 2.41 µg/mL) in experiment [6]. Further, the figures for the MIC with Mycobacterium kansasii [7] and against Mycobacterium avium [8] were 16 µM (≈ 4.83 µg/mL) and 8 µM (≈ 2.41 µg/mL), respectively.

Usually MIC stands for the lowest concentration found to suppress growth. A low value points to inhibition by little substance.

Source of the values: ChEMBL document CHEMBL1287747, “Highly active antimycobacterial derivatives of benzoxazine” (2010).
